In ChEMBL document CHEMBL2151001, “Indiacens A and B: prenyl indoles from the myxobacterium Sandaracinus amylolyticus” (2012):
Values after ≈ are worked out from the molar mass of the structure shown.

Experiments:
Type in all cases: functional
[1] = tested on: Mucor hiemalis; experiment: Antimicrobial activity against Mucor hiemalis by serial dilution method
How it was run: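 Fungal MIC by serial dilution in 96-well plates. Organism cultivated in MYC medium (1.0% phytone peptone, 1.0% glucose, 1.19% HEPES, pH 7.0) at 30 °C, 160 rpm.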

[2] = Antimicrobial activity against Arthrobacter rubellus by serial dilution method
How it was run: (§1)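 MIC by serial dilution in 96-well plates. Test bacteria grown in EBS medium (0.5% peptone, 0.5% glucose, 0.1% meat extract, 0.1% yeast extract, 50 mM HEPES, pH 7.0) at 30 °C with shaking at 160 rpm.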

[3] = tested on: Pimelobacter simplex; experiment: Antimicrobial activity against Nocardioides simplex by serial dilution method; how it was run: as §1
[4] = tested on: Mycobacterium lacticola; experiment: Antimicrobial activity against Mycobacterium lacticola by serial dilution method; how it was run: as §1
[5] = tested on: Mycolicibacterium diernhoferi; experiment: Antimicrobial activity against Mycobacterium diernhoferi by serial dilution method; how it was run: as §1
[6] = tested on: Stutzerimonas stutzeri; experiment: Antimicrobial activity against Pseudomonas stutzeri by serial dilution method; how it was run: as §1
[7] = tested on: Chromobacterium violaceum; experiment: Antimicrobial activity against Chromobacterium violaceum by serial dilution method; how it was run: as §1
[8] = tested on: Escherichia coli; experiment: Antimicrobial activity against Escherichia coli expressing mutant TOLC by serial dilution method

Compound: C=C(C)/C=C/c1cccc2[nH]cc(C=O)c12 [INDIACEN A]
- MIC [1]: 16.6 µg/mL (≈ 78.6 µM)
- MIC [2]: 16.6 µg/mL (≈ 78.6 µM)
- MIC [3]: 8.3 µg/mL (≈ 39.3 µM)
- MIC [4]: 16.6 µg/mL (≈ 78.6 µM)
- MIC [5]: 16.6 µg/mL (≈ 78.6 µM)
- MIC [6]: > 33 µg/mL
- MIC [7]: 16.6 µg/mL (≈ 78.6 µM)
- MIC [8]: 16.6 µg/mL (≈ 78.6 µM)

Compound: CC(/C=C/c1cccc2[nH]cc(C=O)c12)=C\Cl [INDIACEN B]
- MIC [1]: 16.6 µg/mL (≈ 67.6 µM)
- MIC [2]: 0.8 µg/mL (≈ 3.26 µM)
- MIC [3]: 3.3 µg/mL (≈ 13.4 µM)
- MIC [4]: 33 µg/mL (≈ 134 µM)
- MIC [5]: > 33 µg/mL
- MIC [6]: 33 µg/mL (≈ 134 µM)
- MIC [7]: 33 µg/mL (≈ 134 µM)
- MIC [8]: 33 µg/mL (≈ 134 µM)
